Experimental data from ChEMBL document CHEMBL3745639, “Structure-activity relationships for lipoprotein lipase agonists that lower plasma triglycerides in vivo” (Eur J Med Chem, 2015).
The source made the active and inactive calls. No rule for the calls is given here.

Legend:
[1] = molecular target: T1, Lipoprotein lipase (Bos taurus) (UniProt P11151); experiment: Induction of bovine LPL stabilization using intralipid as substrate at 12.5 uM preincubated for 10 mins with human recombinant ANGPTL4 followed by substrate addition measured after 45 mins relative to control
T1 sequence (whole entry): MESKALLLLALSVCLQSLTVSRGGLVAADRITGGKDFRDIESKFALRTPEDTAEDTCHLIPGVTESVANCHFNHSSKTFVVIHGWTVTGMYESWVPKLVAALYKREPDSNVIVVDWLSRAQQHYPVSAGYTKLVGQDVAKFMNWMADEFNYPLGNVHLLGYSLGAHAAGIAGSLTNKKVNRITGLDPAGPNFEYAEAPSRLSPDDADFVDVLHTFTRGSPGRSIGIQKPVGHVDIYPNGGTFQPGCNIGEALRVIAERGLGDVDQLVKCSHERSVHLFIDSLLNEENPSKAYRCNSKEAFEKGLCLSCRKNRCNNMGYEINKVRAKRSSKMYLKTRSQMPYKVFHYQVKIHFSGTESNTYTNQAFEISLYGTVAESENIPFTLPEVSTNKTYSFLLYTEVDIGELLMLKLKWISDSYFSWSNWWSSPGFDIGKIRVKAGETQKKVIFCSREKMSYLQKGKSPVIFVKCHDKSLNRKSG
Procedure, shortened: (§1)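 Compound in DMSO in buffer (50 mM potassium phosphate pH 7.4, 0.15 M NaCl, 0.01% Triton X-100), with human ANGPTL4 N-terminal fragment (aa 26-184, 75 nM final) and bovine LPL (15 nM final). Preincubated 10 min at 25 °C with shaking. Stopped after 45 min with 2.5% Triton X-100, and NEFA measured enzymatically. Activity normalised between DMSO+LPL+ANGPTL4 (0%) and DMSO+LPL (100%).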

[2] = Efflux ratio of apparent permeability from basolateral to apical over apical to basolateral side in human Caco2 cells at 10 uM after 15 to 60 mins; assay type: ADME, cell-based; settings: Caco-2
[3] = Stability of the compound in human plasma after 4 hrs at 37 degC by mass spectrometric analysis; assay type: ADME, cell-free; settings: read-out: Stability
Procedure, shortened: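 Plasma test solution (pooled human plasma, typically 10 μM compound) held at 37 °C for 4 h, matching the dialysis time. A reference sample was frozen immediately. Proteins precipitated with methanol containing warfarin, then LC-MS/MS. Stability expressed on a relative basis.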

[4] = molecular target: T1, Lipoprotein lipase (Bos taurus); experiment: Induction of bovine LPL stabilization using intralipid as substrate at 25 uM preincubated for 10 mins with human recombinant ANGPTL4 followed by substrate addition measured after 45 mins relative to control; procedure, shortened: as §1
[5] = molecular target: T2, Peroxisome proliferator-activated receptor gamma (Homo sapiens, UniProt P37231); experiment: Agonist activity at PPARgamma (unknown origin)
T2 sequence (P37231 whole entry): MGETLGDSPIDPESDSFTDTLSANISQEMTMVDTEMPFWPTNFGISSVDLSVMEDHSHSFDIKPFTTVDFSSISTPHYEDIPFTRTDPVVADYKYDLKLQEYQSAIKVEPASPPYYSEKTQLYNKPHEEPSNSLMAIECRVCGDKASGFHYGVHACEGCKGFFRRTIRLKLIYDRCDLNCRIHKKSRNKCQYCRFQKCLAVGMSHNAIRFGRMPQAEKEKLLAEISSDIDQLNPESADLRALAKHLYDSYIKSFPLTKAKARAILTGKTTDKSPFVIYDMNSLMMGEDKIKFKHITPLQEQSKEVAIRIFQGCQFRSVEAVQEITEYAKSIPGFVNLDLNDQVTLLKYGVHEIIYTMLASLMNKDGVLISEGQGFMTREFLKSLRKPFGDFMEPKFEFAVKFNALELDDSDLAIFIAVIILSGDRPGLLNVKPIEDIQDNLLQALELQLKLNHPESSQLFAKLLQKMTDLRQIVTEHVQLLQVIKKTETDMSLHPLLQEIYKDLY
Procedure, shortened: (§2)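 Single agonist-mode profiling at ten concentrations against FXR, PPARα, PPARγ and RXRα, run as an outside screening service.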

[6] = molecular target: T3, Retinoic acid receptor RXR-alpha (Homo sapiens, UniProt P19793); experiment: Agonist activity at RXRalpha (unknown origin); procedure, shortened: as §2
T3 sequence (P19793 whole entry): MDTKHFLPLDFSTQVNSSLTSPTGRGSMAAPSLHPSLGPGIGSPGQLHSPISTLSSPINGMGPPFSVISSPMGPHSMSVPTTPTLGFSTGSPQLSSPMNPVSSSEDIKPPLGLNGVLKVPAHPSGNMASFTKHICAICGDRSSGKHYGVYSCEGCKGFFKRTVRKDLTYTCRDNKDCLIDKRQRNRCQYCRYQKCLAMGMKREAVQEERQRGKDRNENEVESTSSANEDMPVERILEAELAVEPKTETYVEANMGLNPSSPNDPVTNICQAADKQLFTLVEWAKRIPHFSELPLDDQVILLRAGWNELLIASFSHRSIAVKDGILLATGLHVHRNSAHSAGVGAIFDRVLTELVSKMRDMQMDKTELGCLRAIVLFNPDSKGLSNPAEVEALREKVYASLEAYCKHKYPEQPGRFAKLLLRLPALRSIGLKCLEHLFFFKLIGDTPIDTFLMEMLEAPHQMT

[7] = Kinetic aqueous solubility of the compound in PBS at pH 7.4 after 2 hrs by LC-MS/MS analysis; assay type: physicochemical; settings: read-out: Kinetic_solubility
Procedure, shortened: (§3)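 Kinetic solubility from a 10 mM DMSO stock diluted 1:100 (1% DMSO, maximum detectable 0.1 mM) into PBS pH 7.4 or HCl-adjusted PBS at about pH 1.2. Incubated at 37 °C for 2 h in sealed glass vials, centrifuged at 10000 x g, 37 °C, 20 min, then LC-MS/MS.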

[8] = Apparent permeability across apical to basolateral side in human Caco2 cells at 10 uM after 15 to 60 mins; assay type: ADME, cell-based; settings: Caco-2
Procedure, shortened: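 Caco-2 monolayers washed with pre-warmed HBSS, then donor solution applied. Transport run with apical pH 6.5 and basolateral pH 7.4. Monolayer integrity checked by TEER and by mannitol permeability. Papp derived from transport rates.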

[9] = Kinetic aqueous solubility of the compound in PBS at pH 1.2 after 2 hrs by LC-Ms analysis; assay type: physicochemical; settings: read-out: Kinetic_solubility; procedure, shortened: as §3
[10] = Half life in human liver microsomes at 1 uM; assay type: ADME
Procedure, shortened: (§4)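 Pooled liver microsomes (0.5 mg/ml) with compound at 1 μM in 0.1 M phosphate buffer pH 7.4. Reaction started with NADPH 1 mM. Sampled at 0, 5, 15 and 40 min in duplicate, quenched with acetonitrile containing warfarin, then LC-MS/MS.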

[11] = molecular target: T1, Lipoprotein lipase (Bos taurus); experiment: Induction of bovine LPL stabilization using intralipid as substrate at 3.12 uM preincubated for 10 mins with human recombinant ANGPTL4 followed by substrate addition measured after 45 mins relative to control; procedure, shortened: as §1
[12] = Intrinsic clearance in human liver microsomes at 1 uM after 5 to 40 mins by LC-MS/MS analysis in presence of NADPH; assay type: ADME; settings: read-out: CLH; procedure, shortened: as §4

- Activity [1]: 75.6%
- efflux ratio at 10 µM [2]: 1.4
- remaining at 4 h [3]: 96%
- Activity [4]: 97%
- EC50 [5]: > 100 µM
- EC50 [6]: > 100 µM
- solubility kinetic at 2 h [7]: < 2 µM
- Papp A→B at 10 µM [8]: 23 ×10⁻⁶ cm/s
- solubility kinetic at 2 h [9]: < 2 µM
- half-life at 1 µM [10]: > 1.33 h
- Activity [11]: inactive
- microsomal CLint at 1 µM [12]: < 17 µL/min/mg
SMILES: Cc1ccc(NC(=O)c2cc(-n3cc4ccc(C(=O)O)cc4n3)ccc2N2CCCCC2)cc1
